Source: ChEMBL document CHEMBL1138152, “Design and synthesis of novel hydrazide-linked bifunctional peptides as delta/mu opioid receptor agonists and CCK-1/CCK-2 receptor antagonists” (J Med Chem, 2006)

Columns and labels:
[1] = molecular target: T1, Cholecystokinin receptor (Homo sapiens) (UniProt P32239+P32238); assay: Agonist activity at CCK receptor of guinea pig ileum at 1 uM; format: functional, tissue-based; conditions: Cavia porcellus, target entry is the homologue from another species
In short: (§1)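 Guinea pig ileum LMMP strips (male Hartley), 20-mL baths, 1 g tension, oxygenated Krebs bicarbonate buffer, 37 °C. Tissue first challenged with 67 mM KCl to set maximal contraction. Test compound added to the bath; agonist activity taken as contraction height as a percentage of the maximal KCl contraction (A50).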

[2] = molecular target: T1, Cholecystokinin receptor (Homo sapiens); assay: Antagonist activity at CCK receptor by inhibition of CCK8-induced muscle contraction in unstimulated GPI/LMMP; format: functional; conditions: Cavia porcellus; target entry is the homologue from another species
In short: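 Male Hartley guinea pig ileum LMMP strips, 1 g tension, oxygenated Krebs bicarbonate buffer, 37 °C; 67 mM KCl sets maximal contractility. Initial noncumulative CCK-8 dose-response curve built. Test compound added without electrical stimulation; 3 min later the CCK-8 curve was rebuilt at an antagonist dose giving about a 3-fold rightward shift. Ke is the antagonist concentration halving CCK-8 activity.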

[3] = molecular target: Mu-type opioid receptor (Rattus norvegicus) (UniProt P33535); assay: Inhibition of [35S]GTP-gamma-S binding to rat mu opioid receptor expressed in CHO cells; format: functional, cell-based
In short: (§2)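 CHO-expressed receptor membranes (10 µg) in 50 mM HEPES pH 7.4 with EDTA, 5 mM MgCl2, 30 µM GDP, DTT, 100 mM NaCl, PMSF, BSA and 0.1 nM [35S]GTPγS. Test drug at various concentrations, duplicate or triplicate, 90 min at 30 °C. Nonspecific binding with 10 µM GTPγS.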

[4] = molecular target: Delta-type opioid receptor (Homo sapiens, UniProt P41143); assay: Inhibition of [35S]GTP-gamma-S binding to human delta opioid receptor expressed in CHO cells; format: functional, cell-based; in short: as §2
[5] = Selectivity for human delta opioid receptor over rat mu opioid receptor
[6] = molecular target: Delta-type opioid receptor (Mus musculus, UniProt P32300); assay: Agonist activity at delta opioid receptor by inhibition of muscle contraction in electrically stimulated isolated mouse vas deferens; format: functional, tissue-based
In short: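 Male ICR mouse vasa deferentia in 20-mL baths, 0.5 g tension, oxygenated Mg-free Krebs at 37 °C; field stimulation 0.1 Hz, 2.0 ms single pulses, supramaximal voltage. Tissue integrity checked with DPDPE (10 nM). Compound added cumulatively until maximal inhibition. Inhibition taken as mean contraction height for 1 min before dosing versus height 3 min after. IC50 from Hill-equation fit by nonlinear least squares.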

[7] = molecular target: Mu-type opioid receptor (Cavia porcellus, UniProt P97266); assay: Agonist activity at mu opioid receptor by inhibition of muscle contraction in electrically stimulated isolated guinea pig ileum; format: functional, tissue-based
In short: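 Longitudinal muscle–myenteric plexus strips from male Hartley guinea pig ileum, 1 g tension, oxygenated Krebs at 37 °C, 15 min equilibration. Stimulated at 0.1 Hz, 0.4 ms, supramaximal voltage. Integrity checked with PL-017 (10 nM). Compound added until maximal inhibition. Inhibition taken as contraction height 1 min before versus 3 min after dosing. IC50 from Hill-equation fit.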

[8] = molecular target: T1, Cholecystokinin receptor (Homo sapiens); assay: Agonist activity at CCK receptor of guinea pig ileum at 300 nM; format: functional, tissue-based; conditions: Cavia porcellus, target entry is the homologue from another species; in short: as §1
[9] = molecular target: T1, Cholecystokinin receptor (Homo sapiens); assay: Antagonist activity at CCK receptor by inhibition of CCK8-induced muscle contraction in unstimulated GPI/LMMP at 1 uM; format: functional; conditions: Cavia porcellus, filed as partial agonist, target entry is the homologue from another species

T1 sequence (P32238 whole entry, looked up): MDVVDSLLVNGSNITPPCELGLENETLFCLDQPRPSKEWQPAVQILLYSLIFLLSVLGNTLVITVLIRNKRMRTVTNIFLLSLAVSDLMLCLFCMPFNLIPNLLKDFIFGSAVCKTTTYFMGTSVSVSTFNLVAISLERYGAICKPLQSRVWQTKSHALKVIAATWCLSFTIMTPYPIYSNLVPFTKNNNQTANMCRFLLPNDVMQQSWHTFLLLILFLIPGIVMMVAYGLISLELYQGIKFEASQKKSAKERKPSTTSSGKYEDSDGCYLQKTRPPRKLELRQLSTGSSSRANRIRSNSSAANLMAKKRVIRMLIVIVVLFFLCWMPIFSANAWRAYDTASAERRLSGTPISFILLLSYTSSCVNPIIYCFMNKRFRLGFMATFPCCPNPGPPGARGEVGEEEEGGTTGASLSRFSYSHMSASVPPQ
T1 sequence (P32239 whole entry, looked up): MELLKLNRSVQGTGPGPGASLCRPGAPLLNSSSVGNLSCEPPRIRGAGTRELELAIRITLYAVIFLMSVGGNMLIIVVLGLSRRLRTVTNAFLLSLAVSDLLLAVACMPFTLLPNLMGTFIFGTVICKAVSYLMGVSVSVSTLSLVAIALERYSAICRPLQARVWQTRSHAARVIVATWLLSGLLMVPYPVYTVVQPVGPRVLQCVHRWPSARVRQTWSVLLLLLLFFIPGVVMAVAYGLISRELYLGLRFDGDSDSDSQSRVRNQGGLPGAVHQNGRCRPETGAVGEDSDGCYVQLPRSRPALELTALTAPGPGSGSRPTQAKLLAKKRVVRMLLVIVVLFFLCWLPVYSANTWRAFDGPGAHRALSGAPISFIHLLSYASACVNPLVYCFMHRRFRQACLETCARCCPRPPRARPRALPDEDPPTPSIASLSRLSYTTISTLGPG
Chain of Delta-type opioid receptor (Homo sapiens, UniProt P41143) (P41143 whole entry): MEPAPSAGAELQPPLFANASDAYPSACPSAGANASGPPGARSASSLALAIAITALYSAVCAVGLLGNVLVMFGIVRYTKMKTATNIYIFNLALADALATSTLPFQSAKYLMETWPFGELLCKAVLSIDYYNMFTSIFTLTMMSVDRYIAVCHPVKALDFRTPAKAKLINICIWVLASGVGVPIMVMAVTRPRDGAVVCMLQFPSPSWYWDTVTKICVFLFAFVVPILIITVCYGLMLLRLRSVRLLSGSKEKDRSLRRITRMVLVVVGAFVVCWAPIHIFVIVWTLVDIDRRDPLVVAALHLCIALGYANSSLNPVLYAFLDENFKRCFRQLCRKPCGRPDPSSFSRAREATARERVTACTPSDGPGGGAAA
Chain of Mu-type opioid receptor (Rattus norvegicus) (P33535 whole entry): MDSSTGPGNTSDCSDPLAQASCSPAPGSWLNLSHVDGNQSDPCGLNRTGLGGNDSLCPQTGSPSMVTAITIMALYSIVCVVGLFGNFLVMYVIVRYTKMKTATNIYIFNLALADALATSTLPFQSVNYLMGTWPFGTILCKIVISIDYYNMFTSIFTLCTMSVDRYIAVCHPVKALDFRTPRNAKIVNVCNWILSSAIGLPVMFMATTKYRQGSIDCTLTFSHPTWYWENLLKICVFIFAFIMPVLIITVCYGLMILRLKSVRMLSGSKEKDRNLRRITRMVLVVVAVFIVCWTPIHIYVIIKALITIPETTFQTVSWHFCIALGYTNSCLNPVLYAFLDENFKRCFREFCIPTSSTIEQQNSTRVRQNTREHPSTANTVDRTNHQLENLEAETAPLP
Chain of Mu-type opioid receptor (P97266 whole entry): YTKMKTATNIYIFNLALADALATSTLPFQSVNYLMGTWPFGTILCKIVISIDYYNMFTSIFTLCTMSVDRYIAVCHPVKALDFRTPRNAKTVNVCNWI
Chain of Delta-type opioid receptor (Mus musculus, UniProt P32300) (P32300 whole entry): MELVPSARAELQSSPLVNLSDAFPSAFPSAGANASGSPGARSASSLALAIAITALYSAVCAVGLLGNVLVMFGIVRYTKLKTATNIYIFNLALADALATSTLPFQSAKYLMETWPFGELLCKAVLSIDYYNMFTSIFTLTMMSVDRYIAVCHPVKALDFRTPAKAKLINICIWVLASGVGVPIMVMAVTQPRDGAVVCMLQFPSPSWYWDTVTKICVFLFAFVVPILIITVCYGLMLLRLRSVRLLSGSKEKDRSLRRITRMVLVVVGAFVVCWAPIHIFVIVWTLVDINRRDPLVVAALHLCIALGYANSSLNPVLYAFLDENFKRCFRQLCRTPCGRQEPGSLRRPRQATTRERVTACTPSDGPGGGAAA

| SMILES | Activity [1] [%] | Ke [2] [nM] | Emax [3] [%] | Emax [4] [%] | Selectivity ratio [5] | IC50 [6] [nM] | IC50 [7] [nM] | Activity [8] [%] | Ke [9] |
| --- | --- | --- | --- | --- | --- | --- | --- | --- | --- |
| CCCC[C@H](NC(=O)[C@H](CC(=O)O)NC(=O)[C@H](Cc1ccccc1)NN[C@@H](Cc1ccccc1)C(=O)NCC(=O)N[C@H](C)C(=O)N[C@@H](Cc1ccc(O)cc1)C(=O)O)C(=O)N[C@H](Cc1cn(C(=O)OC23CC4CC(CC(C4)C2)C3)c2ccccc12)C(=O)O | 0 | 44 | 103 | 25 | 430 | – | – | – | – |
| CCCC[C@@H](C(=O)N[C@@H](CC(=O)O)C(=O)N[C@@H](Cc1ccccc1)C(N)=O)N(C)C(=O)[C@H](Cc1c[nH]c2ccccc12)NC(=O)CNC(=O)[C@@H](Cc1ccccc1)NC(=O)[C@H](Cc1ccc(O)cc1)NC(=O)[C@@H](N)CC(=O)O | – | 66 | – | – | – | 29 | 220 | 0 | – |
| CCCC[C@@H](C(=O)N[C@H](Cc1cn(C(=O)OC(C)(C)C)c2ccccc12)C(=O)O)N(C)C(=O)[C@H](CC(=O)O)NC(=O)[C@H](Cc1ccccc1)NN[C@@H](Cc1ccccc1)C(=O)NCC(=O)N[C@H](C)C(=O)N[C@@H](Cc1ccc(O)cc1)C(=O)O | 5 | – | 130 | 120 | – | – | – | – | Partial agonist |
